Measurements: ChEMBL document CHEMBL3045579, “Herbicidal activity of cineole derivatives” (2010)
Activity calls are given as the source filed them. The rule behind the calls is not given here.

Key:
Radish [1] = test: Pre-emergence herbicidal activity against Raphanus sativus var.Long scarlet (radish) seeds assessed as seed germination inhibition at 1 mol/l at 25 degC after 72 hr by laboratory-based agar medium bioassay; type: functional, organism-based
Outline: (§1)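 Solutions tested at 1 to 1 × 10^-4 mol L^-1. 10 seeds/dish, 5 randomized replicate dishes angled ~70°. Incubated 72 h at 25 °C in light. Solvent and no-solvent controls. Germination, root length and shoot length recorded.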

Radish [2] = test: Pre-emergence herbicidal activity against Raphanus sativus var.Long scarlet (radish) seeds assessed as root length at 0.1 mol/l at 25 degC after 72 hr by laboratory-based agar medium bioassay relative to control; type: functional; outline: as §1
Radish [3] = test: Pre-emergence herbicidal activity against Raphanus sativus var.Long scarlet (radish) seeds assessed as shoot length at 0.1 mol/l at 25 degC after 72 hr by laboratory-based agar medium bioassay relative to 1,8-Cineole; type: functional
Outline: (§2)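 Agar-plate assay as above: compound in organic solvent evaporated onto Ca/B water agar, 10 seeds × 5 dishes, 72 h at 25 °C in light. Germination, root length or shoot length at 0.1 mol L^-1 expressed relative to 1,8-cineole.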

Lolium rigidum [4] = test: Pre-emergence herbicidal activity against Lolium rigidum seeds assessed as root length at 0.1 mol/l at 25 degC after 72 hr by laboratory-based agar medium bioassay relative to control; type: functional; outline: as §1
Radish [5] = test: Pre-emergence herbicidal activity against Raphanus sativus var.Long scarlet (radish) seeds assessed as concentration required to suppress seed germination at 25 degC after 72 hr by laboratory-based agar medium bioassay; type: functional
Radish [6] = test: Pre-emergence herbicidal activity against Raphanus sativus var.Long scarlet (radish) seeds assessed as seed germination at 0.1 mol/l at 25 degC after 72 hr by laboratory-based agar medium bioassay relative to 1,8-Cineole; type: functional; outline: as §2
Radish [7] = test: Pre-emergence herbicidal activity against Raphanus sativus var.Long scarlet (radish)seeds assessed as seed germination inhibition at 25 degC after 72 hr by laboratory-based agar medium bioassay; type: functional, organism-based; outline: as §1
Radish [8] = test: Pre-emergence herbicidal activity against Raphanus sativus var.Long scarlet (radish) seeds assessed as shoot length at 0.1 mol/l at 25 degC after 72 hr by laboratory-based agar medium bioassay relative to control; type: functional; outline: as §1
Radish [9] = test: Pre-emergence herbicidal activity against Raphanus sativus var.Long scarlet (radish) seeds assessed as seed germination at 0.1 mol/l at 25 degC after 72 hr by laboratory-based agar medium bioassay relative to control; type: functional; outline: as §1
Radish [10] = test: Pre-emergence herbicidal activity against Raphanus sativus var.Long scarlet (radish) seeds assessed as concentration required to suppress root growth at 25 degC after 72 hr by laboratory-based agar medium bioassay; type: functional
Lolium rigidum [11] = test: Pre-emergence herbicidal activity against Lolium rigidum seeds assessed as concentration required to suppress seed germination at 25 degC after 72 hr by laboratory-based agar medium bioassay; type: functional
Radish [12] = test: Pre-emergence herbicidal activity against Raphanus sativus var.Long scarlet (radish) seeds assessed as concentration required to suppress shoot growth at 25 degC after 72 hr by laboratory-based agar medium bioassay; type: functional
Lolium rigidum [13] = test: Pre-emergence herbicidal activity against Lolium rigidum seeds assessed as concentration required to suppress shoot growth at 25 degC after 72 hr by laboratory-based agar medium bioassay; type: functional
Lolium rigidum [14] = test: Pre-emergence herbicidal activity against Lolium rigidum seeds assessed as seed germination at 0.1 mol/l at 25 degC after 72 hr by laboratory-based agar medium bioassay relative to 1,8-Cineole; type: functional; outline: as §2
Lolium rigidum [15] = test: Pre-emergence herbicidal activity against Lolium rigidum seeds assessed as root length at 0.1 mol/l at 25 degC after 72 hr by laboratory-based agar medium bioassay relative to 1,8-Cineole; type: functional; outline: as §2
Lolium rigidum [16] = test: Pre-emergence herbicidal activity against Lolium rigidum seeds assessed as concentration required to suppress root growth at 25 degC after 72 hr by laboratory-based agar medium bioassay; type: functional
Radish [17] = test: Pre-emergence herbicidal activity against Raphanus sativus var.Long scarlet (radish) seeds assessed as root length at 0.1 mol/l at 25 degC after 72 hr by laboratory-based agar medium bioassay relative to 1,8-Cineole; type: functional; outline: as §2
Lolium rigidum [18] = test: Pre-emergence herbicidal activity against Lolium rigidum seeds assessed as shoot length at 0.1 mol/l at 25 degC after 72 hr by laboratory-based agar medium bioassay relative to control; type: functional; outline: as §1
Lolium rigidum [19] = test: Pre-emergence herbicidal activity against Lolium rigidum seeds assessed as shoot length at 0.1 mol/l at 25 degC after 72 hr by laboratory-based agar medium bioassay relative to 1,8-Cineole; type: functional; outline: as §2
Lolium rigidum [20] = test: Pre-emergence herbicidal activity against Lolium rigidum seeds assessed as seed germination at 0.1 mol/l at 25 degC after 72 hr by laboratory-based agar medium bioassay relative to control; type: functional; outline: as §1
Radish [21] = test: Pre-emergence herbicidal activity against Raphanus sativus var.Long scarlet (radish) seeds assessed as shoot growth inhibition at 25 degC after 72 hr by laboratory-based agar medium bioassay; type: functional, organism-based; outline: as §1
Radish [22] = test: Pre-emergence herbicidal activity against Raphanus sativus var.Long scarlet (radish) seeds assessed as root growth inhibition at 25 degC after 72 hr by laboratory-based agar medium bioassay; type: functional, organism-based; outline: as §1
Lolium rigidum [23] = test: Pre-emergence herbicidal activity against Lolium rigidum seeds assessed as shoot growth inhibition at 0.001 to 0.01 mol/l at 25 degC after 72 hr by laboratory-based agar medium bioassay; type: functional, organism-based; outline: as §1
Radish [24] = test: Pre-emergence herbicidal activity against Raphanus sativus var.Long scarlet (radish) seeds assessed as shoot growth inhibition at 1 mol/l at 25 degC after 72 hr by laboratory-based agar medium bioassay; type: functional, organism-based; outline: as §1

CCCCCC(=O)O[C@@H]1C[C@@]2(C(C)C)CC[C@@]1(C)O2 (racemic) [2-Exo-hexoxy-1,4-cineole]
Activity (Radish [1]): inactive

CC(C)[C@]12CC[C@@](C)(O1)[C@H](OC(=O)c1ccccc1)C2 (racemic) [2-exo-benzoxy-1,4-cineole]
Activity (Radish [2]): 54.7% | Ratio (Radish [3]): 1 | Activity (Lolium rigidum [4]): 28% | Activity (Radish [5]): inactive | Ratio (Radish [6]): 0.4 | Activity (Radish [7]): inactive | Activity (Radish [8]): 64% | Activity (Radish [9]): 82.9% | Activity (Radish [10]): 0.01 mol/L | Activity (Lolium rigidum [11]): 0.1 mol/L | Activity (Radish [12]): 0.01 mol/L | Activity (Lolium rigidum [13]): 0.0001 mol/L | Ratio (Lolium rigidum [14]): 0.7 | Ratio (Lolium rigidum [15]): 0.8 | Activity (Lolium rigidum [16]): 0.0001 mol/L | Ratio (Radish [17]): 0.7 | Activity (Lolium rigidum [18]): 23.7% | Ratio (Lolium rigidum [19]): 1.2 | Activity (Lolium rigidum [20]): 46.3%

CC(C)(C)CC(=O)O[C@H]1C[C@@]2(C)CC[C@H]1C(C)(C)O2 (racemic) [3-exo-t-butylacetoxy-1,8-cineole]
Activity (Radish [2]): 72.5% | Ratio (Radish [3]): 0.7 | Activity (Lolium rigidum [4]): 64.9% | Activity (Radish [5]): 0.1 mol/L | Ratio (Radish [6]): 1.1 | Activity (Radish [8]): 90.9% | Activity (Radish [9]): 31.4% | Activity (Radish [10]): inactive | Activity (Lolium rigidum [11]): 0.1 mol/L | Activity (Radish [12]): inactive | Activity (Lolium rigidum [13]): 0.001 mol/L | Ratio (Lolium rigidum [14]): 0.3 | Ratio (Lolium rigidum [15]): 0.3 | Activity (Radish [21]): inactive | Activity (Lolium rigidum [16]): 0.01 mol/L | Ratio (Radish [17]): 0.5 | Activity (Lolium rigidum [18]): 44.8% | Ratio (Lolium rigidum [19]): 0.6 | Activity (Lolium rigidum [20]): 97.8% | Activity (Radish [22]): inactive

CC12CCC(C(=O)C1)C(C)(C)O2 (racemic) [3-oxo-1,8-cineole]
Activity (Radish [2]): 20.5% | Ratio (Radish [3]): 2.2 | Activity (Lolium rigidum [4]): 18.9% | Activity (Radish [5]): 0.01 mol/L | Ratio (Radish [6]): 3.4 | Activity (Radish [8]): 29.3% | Activity (Radish [9]): 10% | Activity (Radish [10]): 0.01 mol/L | Activity (Lolium rigidum [11]): 0.1 mol/L | Activity (Radish [12]): 0.01 mol/L | Activity (Lolium rigidum [13]): 0.0001 mol/L | Ratio (Lolium rigidum [14]): 0.9 | Ratio (Lolium rigidum [15]): 1.2 | Activity (Lolium rigidum [16]): 0.1 mol/L | Ratio (Radish [17]): 1.8 | Activity (Lolium rigidum [23]): inactive | Activity (Lolium rigidum [18]): 18.2% | Ratio (Lolium rigidum [19]): 1.6 | Activity (Lolium rigidum [20]): 33.3%

CC1(C)OC2(C)CC[C@H]1C[C@H]2O (single isomer, unassigned) [2-endo-hydroxy-1,8-cineole]
Activity (Radish [2]): 6.8% | inhibition (Radish [3]): Active | Activity (Lolium rigidum [4]): 39.5% | Activity (Radish [5]): 0.01 mol/L | Ratio (Radish [6]): 13.1 | Activity (Radish [8]): 0% | Activity (Radish [9]): 2.6% | Activity (Radish [10]): 0.01 mol/L | Activity (Lolium rigidum [11]): 0.1 mol/L | Activity (Radish [12]): 0.1 mol/L | Activity (Lolium rigidum [13]): 0.01 mol/L | Ratio (Lolium rigidum [14]): 0.6 | Ratio (Lolium rigidum [15]): 0.6 | Activity (Lolium rigidum [16]): 0.1 mol/L | Ratio (Radish [17]): 5.5 | Activity (Lolium rigidum [18]): 15.4% | Ratio (Lolium rigidum [19]): 1.8 | Activity (Lolium rigidum [20]): 51.5%

CC(=O)O [ACETIC ACID]
Activity (Radish [2]): 0% | inhibition (Radish [3]): Active | Activity (Lolium rigidum [4]): 0% | Activity (Radish [5]): 0.1 mol/L | inhibition (Radish [6]): Active | Activity (Radish [8]): 0% | Activity (Radish [9]): 0% | Activity (Radish [10]): 0.1 mol/L | Activity (Lolium rigidum [11]): 0.1 mol/L | Activity (Radish [12]): 0.1 mol/L | Activity (Lolium rigidum [13]): 0.01 mol/L | inhibition (Lolium rigidum [14]): Active | inhibition (Lolium rigidum [15]): Active | Activity (Lolium rigidum [16]): 0.01 mol/L | inhibition (Radish [17]): Active | Activity (Lolium rigidum [18]): 0% | inhibition (Lolium rigidum [19]): Active | Activity (Lolium rigidum [20]): 0%

O=C(O)c1ccccc1 [BENZOIC ACID]
Activity (Radish [2]): 0% | inhibition (Radish [3]): Active | Activity (Lolium rigidum [4]): 0% | Activity (Radish [5]): 0.1 mol/L | inhibition (Radish [6]): Active | Activity (Radish [8]): 0% | Activity (Radish [9]): 0% | Activity (Radish [10]): 0.01 mol/L | Activity (Lolium rigidum [11]): 0.01 mol/L | Activity (Radish [12]): 0.01 mol/L | Activity (Lolium rigidum [13]): 0.0001 mol/L | inhibition (Lolium rigidum [14]): Active | inhibition (Lolium rigidum [15]): Active | Activity (Lolium rigidum [16]): 0.0001 mol/L | inhibition (Radish [17]): Active | Activity (Lolium rigidum [18]): 0% | inhibition (Lolium rigidum [19]): Active | Activity (Lolium rigidum [20]): 0%

CCCC(=O)O [BUTYRIC ACID]
Activity (Radish [2]): 0% | inhibition (Radish [3]): Active | Activity (Lolium rigidum [4]): 0% | Activity (Radish [5]): 0.1 mol/L | inhibition (Radish [6]): Active | Activity (Radish [8]): 0% | Activity (Radish [9]): 0% | Activity (Radish [10]): 0.01 mol/L | Activity (Lolium rigidum [11]): 0.01 mol/L | Activity (Radish [12]): 0.01 mol/L | Activity (Lolium rigidum [13]): 0.1 mol/L | inhibition (Lolium rigidum [14]): Active | inhibition (Lolium rigidum [15]): Active | Activity (Lolium rigidum [16]): 0.01 mol/L | inhibition (Radish [17]): Active | Activity (Lolium rigidum [18]): 0% | inhibition (Lolium rigidum [19]): Active | Activity (Lolium rigidum [20]): 0%

Cc1ccccc1CO[C@@H]1C[C@@]2(C(C)C)CCC1(C)O2 [CINMETHYLIN]
Activity (Radish [2]): 36.5% | Ratio (Radish [3]): 1 | Activity (Radish [5]): 1 mol/L | Ratio (Radish [6]): 0.4 | Activity (Radish [8]): 62.5% | Activity (Radish [9]): 85.7% | Activity (Radish [10]): 0.0001 mol/L | Activity (Radish [12]): 0.01 mol/L | Activity (Radish [24]): inactive | Ratio (Radish [17]): 0.8

CCCCCC(=O)O [HEXANOATE]
Activity (Radish [2]): 0% | inhibition (Radish [3]): Active | Activity (Lolium rigidum [4]): 0% | Activity (Radish [5]): 0.1 mol/L | inhibition (Radish [6]): Active | Activity (Radish [8]): 0% | Activity (Radish [9]): 0% | Activity (Radish [10]): 0.001 mol/L | Activity (Lolium rigidum [11]): 0.01 mol/L | Activity (Radish [12]): 0.1 mol/L | Activity (Lolium rigidum [13]): 0.0001 mol/L | inhibition (Lolium rigidum [14]): Active | inhibition (Lolium rigidum [15]): Active | Activity (Lolium rigidum [16]): 0.0001 mol/L | inhibition (Radish [17]): Active | Activity (Lolium rigidum [18]): 0% | inhibition (Lolium rigidum [19]): Active | Activity (Lolium rigidum [20]): 0%

CC(C)(C)CC(=O)O [T-BUTYLACETIC ACID]
Activity (Radish [2]): 0% | inhibition (Radish [3]): Active | Activity (Lolium rigidum [4]): 0% | Activity (Radish [5]): 0.1 mol/L | inhibition (Radish [6]): Active | Activity (Radish [8]): 0% | Activity (Radish [9]): 0% | Activity (Radish [10]): 0.01 mol/L | Activity (Lolium rigidum [11]): 0.01 mol/L | Activity (Radish [12]): 0.1 mol/L | Activity (Lolium rigidum [13]): 0.0001 mol/L | inhibition (Lolium rigidum [14]): Active | inhibition (Lolium rigidum [15]): Active | Activity (Lolium rigidum [16]): 0.0001 mol/L | inhibition (Radish [17]): Active | Activity (Lolium rigidum [18]): 0% | inhibition (Lolium rigidum [19]): Active | Activity (Lolium rigidum [20]): 0%
